Active and inactive are the calls of the source.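 Rule for the calls, unless noted: active = Her2 level under about 52% in both replicate screens, with viability over 70% of control (limit read from the data); inconclusive = Her2 under the limit in one screen only, or viability under 70%; inactive = Her2 level above the set limit.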
Assays:
[1] = Her2 expression decrease, cell viability multiplex – SKBR3 breast tumor cells, AlphaScreen, ATP viability, primary screen (AID 461); details: SKBR3 Her2 protein level, 18-24 h, measured here: SKBR3 viability, ATP luminescence, at 10 µM;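 for Her2 level: lower value means less Her2 protein in the cells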;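 for viability: percent of carrier control wells set as 100% viability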
[2] = target: Receptor tyrosine-protein kinase erbB-2 (Homo sapiens) (UniProt P04626); assay: as above; details: 18-24 h, at 10 µM, stronger effect = lower value
[3] = reduced viability of SK-BR-3 breast cancer cells – cell-based, 24 h, human, pilot screen (AID 572;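 active = viability at or below 10% of carrier control in both of two separate runs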;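 note: compound exposure lasted between 18 and 24 h rather than exactly 24 h; 100% = carrier-treated control wells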); details: SK-BR-3 viability, CellTiter-Glo luminescence, at 10 µM, stronger effect = lower value
[4] = HUVEC growth inhibition – cell-based, human, primary screen (AID 575;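 active = viability at or below 30% in both replicate assays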;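 note: 100% = median of untreated cell wells with 0.1% DMSO on each plate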); details: HUVEC proliferation, CellTiter-Glo luminescence, 72 h; at 10 µM; stronger effect = lower value
Procedure, shortened: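 system = HUVEC primary cells | amount = 1250 cells/well | buffer or medium = supplemented EBM, 2% fetal bovine serum | dosing = single-point 10 µM, DMSO 0.1% final | times = 72 h compound incubation | detection = CTG luminescence | read-out = % viability relative to median vehicle-well signal on each plate | control set = vehicle and MePR control wells | format = collagen-coated 384-well format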

[5] = H69AR cell proliferation blockers – human, duplicate replicates, primary screen (AID 580;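 active = viability at or under a set limit in both replicates, limit being median viability minus 3 SD, cut at about 48% in these data, passing the limit was not always enough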;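 note: 100% = mean luminescence of untreated wells and 0% = no signal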); details: H69AR lung tumor cells viability, ATP luminescence, 72 h; at 10 µM; stronger effect = lower value
[6] = MRP1 drug-resistance reversers in H69AR cells – cell-based, doxorubicin co-treatment, pilot screen (AID 601;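 active = viability loss from added drug above about 55%, and viability with drug at most 40%, in both replicates, limit read from the data, passing the limit was not always enough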); details: CellTiter-Glo, 72 h, at 10 µM; for differential viability (reversal): stronger effect = higher value
[7] = yeast transport mutant growth inhibition pilot in 384-well plates, post-Golgi transport modulator project (AID 636; in the data active = inhibition above about 31%); details: absorbance 615 nm, about 18 h, stronger effect = higher value
[8] = growth suppression of yeast trafficking mutant, preliminary HTS, modulators of trafficking downstream of Golgi apparatus project, 1536-format plate, OD 615 nm (AID 637; in the data active = inhibition above about 30%); details: yeast transport mutant growth, absorbance 615 nm, 18 h; stronger effect = higher value
[9] = H69AR cells + 2 uM doxorubicin, measured here: viability with 2 uM doxorubicin, stronger effect = lower value
[10] = H69AR cells, compound alone cytotoxicity

Chain of Receptor tyrosine-protein kinase erbB-2 (Homo sapiens) (P04626 whole entry, looked up): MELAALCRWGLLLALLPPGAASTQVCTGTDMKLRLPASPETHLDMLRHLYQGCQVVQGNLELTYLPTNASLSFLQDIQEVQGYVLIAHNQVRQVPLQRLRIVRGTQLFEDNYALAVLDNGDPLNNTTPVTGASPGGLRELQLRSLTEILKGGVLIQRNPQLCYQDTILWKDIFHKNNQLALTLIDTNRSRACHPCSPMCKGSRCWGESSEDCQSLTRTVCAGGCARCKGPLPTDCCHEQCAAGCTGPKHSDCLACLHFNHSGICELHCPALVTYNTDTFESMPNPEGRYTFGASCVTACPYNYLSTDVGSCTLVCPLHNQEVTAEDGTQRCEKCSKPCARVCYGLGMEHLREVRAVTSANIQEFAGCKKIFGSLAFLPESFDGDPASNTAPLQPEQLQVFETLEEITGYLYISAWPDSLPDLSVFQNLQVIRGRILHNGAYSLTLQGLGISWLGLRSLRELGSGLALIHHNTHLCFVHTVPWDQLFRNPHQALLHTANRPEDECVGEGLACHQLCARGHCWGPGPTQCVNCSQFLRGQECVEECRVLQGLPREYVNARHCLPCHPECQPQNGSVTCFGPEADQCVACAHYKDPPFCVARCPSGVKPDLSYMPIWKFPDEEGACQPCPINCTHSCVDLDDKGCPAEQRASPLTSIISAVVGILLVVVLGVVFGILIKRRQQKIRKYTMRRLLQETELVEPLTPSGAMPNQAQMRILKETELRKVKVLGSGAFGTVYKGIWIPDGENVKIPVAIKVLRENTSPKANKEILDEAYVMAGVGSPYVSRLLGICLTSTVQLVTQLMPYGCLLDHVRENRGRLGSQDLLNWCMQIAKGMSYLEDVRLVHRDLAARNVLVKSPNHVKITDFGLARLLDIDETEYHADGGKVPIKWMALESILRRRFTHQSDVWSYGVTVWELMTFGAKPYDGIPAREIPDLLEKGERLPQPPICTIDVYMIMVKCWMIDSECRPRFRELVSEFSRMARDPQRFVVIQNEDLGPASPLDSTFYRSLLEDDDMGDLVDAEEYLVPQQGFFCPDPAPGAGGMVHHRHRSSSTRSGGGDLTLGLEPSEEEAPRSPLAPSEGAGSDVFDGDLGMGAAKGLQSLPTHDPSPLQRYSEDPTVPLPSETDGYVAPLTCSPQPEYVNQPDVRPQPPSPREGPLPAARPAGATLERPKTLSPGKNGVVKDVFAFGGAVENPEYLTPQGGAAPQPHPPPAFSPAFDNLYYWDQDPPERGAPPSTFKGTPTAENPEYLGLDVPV

Structure (SMILES)	viability [1] [%]	Her2 level [2]	viability [3]	viability [4]	viability [5]	differential viability (reversal) ([6]; H69AR cells + 2 uM doxorubicin)	viability [6, 9] [%]	viability [6, 10] [%]	inhibition [7]	inhibition [8]
C=CCn1c(C)cc(C(=O)CSc2nc3ccccc3c(=O)[nH]2)c1C	90.5	92.5% (inactive)	90.5% (inactive)	61.5% (inactive)	77.8% (inactive)	-4.06% (inactive)	81.8	77.8	54.1% (active)	37.6% (active)
CCC(C)(C)n1nnnc1C(c1cc2cc(OC)ccc2[nH]c1=O)N1CCc2ccccc21 (stereo not given)	97	78% (inactive)	97% (inactive)	67% (inactive)	68% (inactive)	-0.155% (inactive)	68.1	68	-3.6% (inactive)	-4.59% (inactive)
O=C1CN(C(=O)CN2CCCC2)C(c2ccccc2)c2cc(Br)ccc2N1 (stereo not given)	94	91% (inactive)	94% (inactive)	75.8% (inactive)	102% (inactive)	4.63% (inactive)	97.2	102	-4.67% (inactive)	1.61% (inactive)
CC(=O)N(C)C1(c2nnnn2CCOC(=O)Nc2cccc3ccccc23)CCCC1	119	85.5% (inactive)	119% (inactive)	83.9% (inactive)	87.3% (inactive)	3.21% (inactive)	84.1	87.3	-4.13% (inactive)	5.08% (inactive)
O=C(Nc1ccc2c(c1)OCO2)C(c1ccc(Cl)cc1)N1CCN(C(=O)c2ccco2)CC1 (stereo not given)	71	80.5% (inactive)	71% (inactive)	103% (inactive)	91.4% (inactive)	6.85% (inactive)	84.5	91.4	-5.27% (inactive)	2.3% (inactive)
Cc1cccc(C)c1NC(=O)N1CCN(C2CCCCC2)CC1	111	92.5% (inactive)	111% (inactive)	109% (inactive)	104% (inactive)	12.6% (inactive)	91.6	104	-8.03% (inactive)	-2.55% (inactive)
COc1ccc(-n2c(COc3ccccc3)nnc2SCc2ccc(C#N)cc2)cc1	88	93% (inactive)	88% (inactive)	81% (inactive)	76.4% (inactive)	22.4% (inactive)	54.1	76.4	0% (inactive)	-7.82% (inactive)
CCOC(=O)C1CCN(C(=O)CSc2cc(=O)n(CC)c3ccccc23)CC1	85	99.5% (inactive)	85% (inactive)	84% (inactive)	92.4% (inactive)	10.4% (inactive)	82	92.4	-0.39% (inactive)	-5.09% (inactive)
O=C1CC(c2ccc(S(=O)(=O)N3CCN(c4ccccc4)CC3)cc2)CN1 (stereo not given)	96	90% (inactive)	96% (inactive)	93% (inactive)	96.4% (inactive)	1.82% (inactive)	94.6	96.4	-7.3% (inactive)	-10% (inactive)
C=CCn1c(SCC(=O)NC23CC4CC(CC(C4)C2)C3)nc(O)cc1=O	138	108% (inactive)	138% (inactive)	91.4% (inactive)	92.9% (inactive)	0.68% (inactive)	92.2	92.9	-1.18% (inactive)	-0.48% (inactive)
CCOC(=O)c1ccc(NC2OC(=O)c3ccccc32)cc1 (stereo not given)	106	93% (inactive)	106% (inactive)	77.4% (inactive)	91.9% (inactive)	-3.92% (inactive)	95.8	91.9	-6.89% (inactive)	6.17% (inactive)
COC(=O)c1ccc(N2C(=O)CC(N3CCN(C(=O)c4ccco4)CC3)C2=O)cc1 (stereo not given)	86	89.5% (inactive)	86% (inactive)	85.9% (inactive)	89.5% (inactive)	-4.23% (inactive)	93.7	89.5	-3.73% (inactive)	-2.95% (inactive)
O=C(O)C1CC(=O)N(Cc2ccccc2)C1 (stereo not given)	109	96.5% (inactive)	109% (inactive)	91.2% (inactive)	90.2% (inactive)	0.445% (inactive)	89.8	90.2	-5.39% (inactive)	6.23% (inactive)
CCOC(=O)c1ccc(NC(=O)CCc2nc(-c3cccc(C)c3)no2)cc1	114	97.5% (inactive)	114% (inactive)	40.8% (inactive)	86.2% (inactive)	-12.8% (inactive)	99.1	86.2	0.41% (inactive)	13% (inactive)
O=C(Nc1cccc(F)c1)c1ccc2c(c1)OCO2	97.5	106% (inactive)	97.5% (inactive)	103% (inactive)	97.1% (inactive)	13.4% (inactive)	83.7	97.1	-2.63% (inactive)	-3.44% (inactive)
C1CCC2=NCCCN2CC1	122	87.5% (inactive)	122% (inactive)	100% (inactive)	107% (inactive)	8.22% (inactive)	98.4	107	-7.33% (inactive)	-1.9% (inactive)
COC(=O)CN(c1ccc(C)c(Cl)c1)S(C)(=O)=O	108	100% (inactive)	108% (inactive)	99.5% (inactive)	101% (inactive)	10.7% (inactive)	90.5	101	-2.27% (inactive)	-0.81% (inactive)
CC(=O)c1ccc(Oc2cc(C)nc(-n3nc(C)cc3C)n2)cc1	107	96% (inactive)	107% (inactive)	51.7% (inactive)	29.4% (active)	-36.8% (inactive)	66.2	29.4	-5.87% (inactive)	-2.1% (inactive)
CCN(CC)S(=O)(=O)N1CCC(C(=O)NC2CCCc3ccccc32)CC1 (stereo not given)	78	118% (inactive)	78% (inactive)	108% (inactive)	90.5% (inactive)	4.3% (inactive)	86.2	90.5	5.45% (inactive)	-4.26% (inactive)

Reference: PubChem BioAssay
